# In ChEMBL document CHEMBL1139875, “Discovery of 4-aminobutyric acid derivatives possessing anticonvulsant and antinociceptive activities: a hybrid pharmacophore approach” (2007):
# Calls of active or inactive are those of the source. The rule behind the calls is not given here.
# What was measured:
# Rattus norvegicus [1] = experiment: Antihyperalgesic effects in Sprague-Dawley rat CCI model assessed as duration of paw withdrawal at 100 mg/kg, ip after 1.5 hrs; assay type: functional; conditions: route intraperitoneal
# Mus musculus [2] = experiment: Anticonvulsant activity in Swiss Albino mouse at 300 mg/kg, ip after 0.5 hr by scPTZ test; assay type: functional, organism-based; parameters: dose 300 mg/kg
# How it was run: (§1)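 Mice (Swiss, 20-25 g) given i.p. doses of 30, 100 and 300 mg/kg under ADD program protocols, three per group, examined at 0.5 and 4 h in MES, scPTZ, scSTY or scPIC seizure tests. Value is the minimum dose protecting half or more of the mice.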
# Rattus norvegicus [3] = experiment: Effect on spontaneous pain in Sprague-Dawley rat SNL model assessed as duration of paw withdrawal at 100 mg/kg, ip after 1 hr; assay type: functional; conditions: route intraperitoneal
# How it was run: (§2)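 Rats underwent left L5 spinal nerve ligation (Kim and Chung) under i.p. pentobarbital (65 mg/kg). Spontaneous pain is recorded for 5 min after 10 min acclimatization, as cumulative duration the ipsilateral paw is lifted, excluding locomotor lifts. Dosing is 100 mg/kg i.p. in 30% v/v PEG 400/water, with testing at 0.5–2.5 h. Four rats, mean ± SEM versus predrug, one-way ANOVA with Bonferroni.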
# Mus musculus [4] = experiment: Neurotoxicity in Swiss Albino mouse at 300 mg/kg, ip after 0.5 hr by rotarod test; assay type: functional, organism-based; parameters: dose 300 mg/kg
# How it was run: (§3)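 Swiss mice (20-25 g) are trained on an accelerating rotorod (10 rpm, 3.2 cm rod), then injected i.p. at 30, 100 or 300 mg/kg, with three per group. Neurotoxicity means failure to keep equilibrium for at least 1 min in each of three trials, checked at 0.5 and 4 h. The value reported is the minimum dose affecting half or more of the mice.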
# Rattus norvegicus [5] = experiment: Antihyperalgesic effects in Sprague-Dawley rat CCI model assessed as duration of paw withdrawal at 100 mg/kg, ip after 0.5 hr; assay type: functional; conditions: route intraperitoneal
# Mus musculus [6] = experiment: Analgesic activity in Swiss Albino mouse assessed as number of acetic acid-induced writhing per 30 min after 100 mg/kg, ip; assay type: functional; conditions: route intraperitoneal
# How it was run: (§4)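 Mice in groups of six dosed i.p. at 100 mg/kg, controls receiving 30% v/v PEG 400 in water. Writhing induced by i.p. 0.1 mL of 3% v/v acetic acid 1 h after drug. Writhes (abdominal stretch with at least one hind limb extended) counted over 30 min; % inhibition calculated. Mean ± SEM, Student's t test.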
# Rattus norvegicus [7] = experiment: Anti-cold allodynia effect in Sprague-Dawley rat SNL model assessed as duration of paw withdrawal 100 mg/kg, ip after 2 hrs; assay type: functional; conditions: route intraperitoneal
# How it was run: (§5)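 Left L5 spinal nerve ligation under pentobarbital (65 mg/kg i.p.). Allodynic rats dosed i.p. 100 mg/kg, vehicle 30% v/v PEG 400 in water. Acetone (100-200 µL) misted onto midplantar affected paw after 10 min acclimatization; paw withdrawal duration, mean of three samples at least 3 min apart; n = 4 rats.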
# Mus musculus [8] = experiment: Anticonvulsant activity in Swiss Albino mouse at 300 mg/kg, ip after 4 hrs by scSTY test; assay type: functional, organism-based; parameters: dose 300 mg/kg; how it was run: as §1
# Rattus norvegicus [9] = experiment: Anti-dynamic allodynia effect in Sprague-Dawley rat SNL model assessed as latency to paw withdrawal 100 mg/kg, ip after 1 hr; assay type: functional; conditions: route intraperitoneal
# How it was run: (§6)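 Left L5 spinal nerve ligation rats, tested preoperatively and 9 days postoperatively, then given 100 mg/kg i.p. (vehicle 30% v/v PEG 400 in water). After 10 min acclimatization, plantar surface of affected paw stroked mildly with a cotton-bud; paw lift response recorded. n = 4; retested 0.5-2.5 h post-dose.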
# Mus musculus [10] = experiment: Neurotoxicity in Swiss Albino mouse at 300 mg/kg, ip after 4 hrs by rotarod test; assay type: functional, organism-based; parameters: dose 300 mg/kg; how it was run: as §3
# Mus musculus [11] = experiment: Anticonvulsant activity in Swiss Albino mouse at 300 mg/kg, ip after 0.5 hr by MES test; assay type: functional, organism-based; parameters: dose 300 mg/kg; how it was run: as §1
# Rattus norvegicus [12] = experiment: Effect on spontaneous pain in Sprague-Dawley rat CCI model assessed as duration of paw withdrawal at 100 mg/kg, ip after 2 hrs; assay type: functional; conditions: route intraperitoneal
# How it was run: (§7)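 Unilateral CCI of sciatic nerve (Bennett and Xie) in Sprague-Dawley rats under i.p. pentobarbital sodium (65 mg/kg). Spontaneous pain is scored over 5 min after 10 min acclimatization, as cumulative time the ipsilateral paw is held off the floor. Paw lifts from locomotion or repositioning are excluded. Drug is given at 100 mg/kg i.p. with 30% v/v PEG 400 vehicle. Mean ± SEM, n = 4, compared with predrug by ANOVA/Bonferroni.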
# Rattus norvegicus [13] = experiment: Antihyperalgesic effects in Sprague-Dawley rat CCI model assessed as duration of paw withdrawal at 100 mg/kg, ip after 1 hr; assay type: functional; conditions: route intraperitoneal
# Mus musculus [14] = experiment: Anticonvulsant activity in Swiss Albino mouse at 300 mg/kg, ip after 4 hrs by MES test; assay type: functional, organism-based; parameters: dose 300 mg/kg; how it was run: as §1
# Mus musculus [15] = experiment: Analgesic activity in Swiss Albino mouse assessed as inhibition of acetic acid-induced writhing responses at 100 mg/kg, ip; assay type: functional; conditions: route intraperitoneal; how it was run: as §4
# Rattus norvegicus [16] = experiment: Antihyperalgesic effects in Sprague-Dawley rat CCI model assessed as duration of paw withdrawal at 100 mg/kg, ip after 2 hrs; assay type: functional; conditions: route intraperitoneal
# Rattus norvegicus [17] = experiment: Anti-dynamic allodynia effect in Sprague-Dawley rat SNL model assessed as latency to paw withdrawal 100 mg/kg, ip after 0.5 hr; assay type: functional; conditions: route intraperitoneal; how it was run: as §6
# Rattus norvegicus [18] = experiment: Antihyperalgesic effects in Sprague-Dawley rat CCI model assessed as duration of paw withdrawal at 100 mg/kg, ip after 2.5 hrs; assay type: functional; conditions: route intraperitoneal
# Rattus norvegicus [19] = experiment: Effect on spontaneous pain in Sprague-Dawley rat SNL model assessed as duration of paw withdrawal at 100 mg/kg, ip after 2 hrs; assay type: functional; conditions: route intraperitoneal; how it was run: as §2
# Rattus norvegicus [20] = experiment: Effect on spontaneous pain in Sprague-Dawley rat CCI model assessed as duration of paw withdrawal at 100 mg/kg, ip after 1.5 hrs; assay type: functional; conditions: route intraperitoneal; how it was run: as §7
# Rattus norvegicus [21] = experiment: Anti-cold allodynia effect in Sprague-Dawley rat SNL model assessed as duration of paw withdrawal 100 mg/kg, ip after 1.5 hrs; assay type: functional; conditions: route intraperitoneal; how it was run: as §5
# Mus musculus [22] = experiment: Anticonvulsant activity in Swiss Albino mouse at 300 mg/kg, ip after 0.5 hr by scSTY test; assay type: functional, organism-based; parameters: dose 300 mg/kg; how it was run: as §1
# Mus musculus [23] = experiment: Anticonvulsant activity in Swiss Albino mouse at 300 mg/kg, ip after 4 hrs by scPIC test; assay type: functional, organism-based; parameters: dose 300 mg/kg; how it was run: as §1
# Rattus norvegicus [24] = experiment: Effect on spontaneous pain in Sprague-Dawley rat SNL model assessed as duration of paw withdrawal at 100 mg/kg, ip after 0.5 hr; assay type: functional; conditions: route intraperitoneal; how it was run: as §2
# Rattus norvegicus [25] = experiment: Effect on spontaneous pain in Sprague-Dawley rat CCI model assessed as duration of paw withdrawal at 100 mg/kg, ip after 0.5 hr; assay type: functional; conditions: route intraperitoneal
# How it was run: (§8)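 CCI rats (n = 4) dosed 100 mg/kg i.p. (vehicle 30% v/v PEG 400 in water). After 10 min acclimatization in a cage 5 cm above ground, cumulative time the ipsilateral paw was held off the floor over 5 min recorded, excluding locomotion lifts. Mean ± SEM; ANOVA/Bonferroni versus predrug.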
# Rattus norvegicus [26] = experiment: Effect on spontaneous pain in Sprague-Dawley rat SNL model assessed as duration of paw withdrawal at 100 mg/kg, ip after 1.5 hrs; assay type: functional; conditions: route intraperitoneal; how it was run: as §2
# Mus musculus [27] = experiment: Anticonvulsant activity in Swiss Albino mouse at 300 mg/kg, ip after 0.5 hr by scPIC test; assay type: functional, organism-based; parameters: dose 300 mg/kg; how it was run: as §1
# Rattus norvegicus [28] = experiment: Anti-dynamic allodynia effect in Sprague-Dawley rat SNL model assessed as latency to paw withdrawal 100 mg/kg, ip after 2 hrs; assay type: functional; conditions: route intraperitoneal; how it was run: as §6
# Rattus norvegicus [29] = experiment: Anti-dynamic allodynia effect in Sprague-Dawley rat SNL model assessed as latency to paw withdrawal 100 mg/kg, ip after 1.5 hrs; assay type: functional; conditions: route intraperitoneal; how it was run: as §6
# Rattus norvegicus [30] = experiment: Anti-dynamic allodynia effect in Sprague-Dawley rat SNL model assessed as latency to paw withdrawal 100 mg/kg, ip after 2.5 hrs; assay type: functional; conditions: route intraperitoneal; how it was run: as §6
# Rattus norvegicus [31] = experiment: Anti-cold allodynia effect in Sprague-Dawley rat SNL model assessed as duration of paw withdrawal 100 mg/kg, ip after 2.5 hrs; assay type: functional; conditions: route intraperitoneal; how it was run: as §5
# Rattus norvegicus [32] = experiment: Anti-cold allodynia effect in Sprague-Dawley rat SNL model assessed as duration of paw withdrawal 100 mg/kg, ip after 1 hrs; assay type: functional; conditions: route intraperitoneal; how it was run: as §5
# Rattus norvegicus [33] = experiment: Effect on spontaneous pain in Sprague-Dawley rat CCI model assessed as duration of paw withdrawal at 100 mg/kg, ip after 1 hr; assay type: functional; conditions: route intraperitoneal; how it was run: as §8
# Rattus norvegicus [34] = experiment: Effect on spontaneous pain in Sprague-Dawley rat CCI model assessed as duration of paw withdrawal at 100 mg/kg, ip after 2.5 hrs; assay type: functional; conditions: route intraperitoneal; how it was run: as §7
# Rattus norvegicus [35] = experiment: Effect on spontaneous pain in Sprague-Dawley rat SNL model assessed as duration of paw withdrawal at 100 mg/kg, ip after 2.5 hrs; assay type: functional; conditions: route intraperitoneal; how it was run: as §2
# Rattus norvegicus [36] = experiment: Anti-cold allodynia effect in Sprague-Dawley rat SNL model assessed as duration of paw withdrawal 100 mg/kg, ip after 0.5 hr; assay type: functional; conditions: route intraperitoneal; how it was run: as §5
structure (smiles),measurement,setting,value
C/C(=N\NC(=O)NCCCC(=O)O)c1ccc(C)cc1,Activity,Rattus norvegicus [1],9.6 s
same,Activity,Mus musculus [2],Active
same,Activity,Rattus norvegicus [3],11.1 s
same,Activity,Mus musculus [4],Active
same,Activity,Rattus norvegicus [5],27.3 s
same,Activity,Mus musculus [6],32.5
same,Activity,Rattus norvegicus [7],10.7 s
same,Activity,Mus musculus [8],inactive
same,Activity,Rattus norvegicus [9],9.1 s
same,Activity,Mus musculus [10],inactive
same,Activity,Mus musculus [11],inactive
same,Activity,Rattus norvegicus [12],10.9 s
same,Activity,Rattus norvegicus [13],13.2 s
same,Activity,Mus musculus [14],inactive
same,inhibition in vivo at 100 mg/kg,Mus musculus [15],82%
same,Activity,Rattus norvegicus [16],5.3 s
same,Activity,Rattus norvegicus [17],12.5 s
same,Activity,Rattus norvegicus [18],4.2 s
same,Activity,Rattus norvegicus [19],2.9 s
same,Activity,Rattus norvegicus [20],18.3 s
same,Activity,Rattus norvegicus [21],12.9 s
same,Activity,Mus musculus [22],inactive
same,Activity,Mus musculus [23],inactive
same,Activity,Rattus norvegicus [24],22.2 s
same,Activity,Rattus norvegicus [25],23.9 s
same,Activity,Rattus norvegicus [26],6.4 s
same,Activity,Mus musculus [27],Active
same,Activity,Rattus norvegicus [28],12.4 s
same,Activity,Rattus norvegicus [29],10.9 s
same,Activity,Rattus norvegicus [30],12.02 s
same,Activity,Rattus norvegicus [31],14.3 s
same,Activity,Rattus norvegicus [32],23.9 s
same,Activity,Rattus norvegicus [33],21.8 s
same,Activity,Rattus norvegicus [34],10.7 s
same,Activity,Rattus norvegicus [35],3.1 s
same,Activity,Rattus norvegicus [36],27.2 s
